Test results from ChEMBL document CHEMBL4196142, “Efficacy of Apigenin and Miltefosine Combination Therapy against Experimental Cutaneous Leishmaniasis” (J Nat Prod, 2018).
Calls of active or inactive are those of the source. No cut-off for these calls is given here.

Columns and labels:
Mus musculus [1] = assay: Hepatotoxicity in Balb/c mouse infected with stationary-phase Leishmania amazonensis MHOM/BR/75/LTB0016 promastigotes assessed as serum ALT level at 1 mg/kg, po administered once daily via orogastric tube for 32 days starting from 7 days post infection measured post last dose in presence of 4 mg/kg miltefosine (reference value: 88.41 +/- 8.77 U/L); assay type: toxicity, organism-based; conditions: in vivo
Outline: (§1)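 Infected female BALB/c mice, dosed orally once daily from day 7 to day 32, had serum AST, ALT and creatinine measured by dry chemistry technology at the PDTIS-FIOCRUZ facility. Mean ± SE, n = 5.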

Leishmania amazonensis [2] = assay: Synergistic antileishmanial activity against stationary-phase Leishmania amazonensis MHOM/BR/75/LTB0016 promastigotes infected in human THP1-derived macrophages assessed as fractional inhibitory concentration at test compound to miltefosine ratio of 4:1 by serial dilution based light microscopic method; assay type: functional
Outline: (§2)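 In the infected THP-1 macrophage fixed-ratio assay, FIC and ∑FIC came from each ratio's EC50 by the modified fixed-ratio isobologram method. Mean ∑FIC was the average of the ∑FICs and was used to classify the interaction; isobolograms were plotted from each ratio's FIC values.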

Mus musculus [3] = assay: Hepatotoxicity in Balb/c mouse infected with stationary-phase Leishmania amazonensis MHOM/BR/75/LTB0016 promastigotes assessed as serum ALT level at 2 mg/kg, po administered once daily via orogastric tube for 32 days starting from 7 days post infection measured post last dose (reference value: 88.41 +/- 8.77 U/L); assay type: toxicity, organism-based; conditions: in vivo; outline: as §1
Leishmania amazonensis [4] = assay: Synergistic antileishmanial activity against stationary-phase Leishmania amazonensis MHOM/BR/75/LTB0016 promastigotes infected in human THP1-derived macrophages assessed as fractional inhibitory concentration at test compound to miltefosine ratio of 2:3 by serial dilution based light microscopic method; assay type: functional; outline: as §2
Leishmania amazonensis [5] = assay: Antileishmanial activity against stationary-phase Leishmania amazonensis MHOM/BR/75/LTB0016 promastigotes infected in Balb/c mouse assessed as reduction in lesion size at 2 mg/kg, po administered once daily via orogastric tube starting from 7 days post infection for 32 days measured twice weekly during compound dosing by caliper method; assay type: functional, organism-based
Outline: (§3)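 Female BALB/c mice, 10−12 weeks, were infected intradermally in the right ear with 2 × 10^6 stationary-phase promastigotes in 10 μL PBS. From day 7 post-infection, dosing was oral by orogastric tube once daily, seven times per week, until day 32. Compound in DMSO (1% v/v), miltefosine in PBS; controls got vehicle suspension with DMSO 0.2% v/v. Lesion size was read by dial caliper twice weekly; n = 5.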

Mus musculus [6] = assay: Hepatotoxicity in Balb/c mouse infected with stationary-phase Leishmania amazonensis MHOM/BR/75/LTB0016 promastigotes assessed as serum AST level at 1 mg/kg, po administered once daily via orogastric tube for 32 days starting from 7 days post infection measured post last dose in presence of 4 mg/kg miltefosine (reference value: 161.1 +/- 20.99 U/L); assay type: toxicity, organism-based; conditions: in vivo; outline: as §1
Leishmania amazonensis [7] = assay: Antileishmanial activity against stationary-phase Leishmania amazonensis MHOM/BR/75/LTB0016 promastigotes infected in human THP1-derived macrophages at test compound to miltefosine ratio of 1:4 by serial dilution based light microscopic method; assay type: functional, organism-based
Leishmania amazonensis [8] = assay: Antileishmanial activity against stationary-phase Leishmania amazonensis MHOM/BR/75/LTB0016 promastigotes infected in human THP1-derived macrophages at test compound to miltefosine ratio of 4:1 by serial dilution based light microscopic method; assay type: functional, organism-based
Leishmania amazonensis [9] = assay: Synergistic antileishmanial activity against stationary-phase Leishmania amazonensis MHOM/BR/75/LTB0016 promastigotes infected in human THP1-derived macrophages assessed as fractional inhibitory concentration at test compound to miltefosine ratio of 1:4 by serial dilution based light microscopic method; assay type: functional; outline: as §2
Leishmania amazonensis [10] = assay: Antileishmanial activity against stationary-phase Leishmania amazonensis MHOM/BR/75/LTB0016 promastigotes infected in human THP1-derived macrophages at test compound to miltefosine ratio of 2:3 by serial dilution based light microscopic method; assay type: functional, organism-based
Mus musculus [11] = assay: Hepatotoxicity in Balb/c mouse infected with stationary-phase Leishmania amazonensis MHOM/BR/75/LTB0016 promastigotes assessed as serum AST level at 2 mg/kg, po administered once daily via orogastric tube for 32 days starting from 7 days post infection measured post last dose (reference value: 161.1 +/- 20.99 U/L); assay type: toxicity, organism-based; conditions: in vivo; outline: as §1
Leishmania amazonensis [12] = assay: Synergistic antileishmanial activity against stationary-phase Leishmania amazonensis MHOM/BR/75/LTB0016 promastigotes infected in Balb/c mouse assessed as reduction in parasite load at 1 mg/kg, po administered once daily via orogastric tube starting from 7 days post infection for 32 days in presence of 4 mg/kg miltefosine by dilution method relative to control; assay type: functional; parameters: scale not given: the % may be the effect or the level left
Outline: (§4)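 Ear infection and daily oral dosing were as for the lesion study in female BALB/c mice, ending at euthanasia on day 32. Infected ears were excised, weighed, minced in Schneider's medium with 10% FCS and serially diluted. Viable parasites per ear were estimated from the highest dilution still growing promastigotes after 7 days at 26 °C. Mean ± SE, n = 5 ears.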

Leishmania amazonensis [13] = assay: Synergistic antileishmanial activity against stationary-phase Leishmania amazonensis MHOM/BR/75/LTB0016 promastigotes infected in human THP1-derived macrophages assessed as fractional inhibitory concentration at test compound to miltefosine ratio of 3:2 by serial dilution based light microscopic method; assay type: functional; outline: as §2
Mus musculus [14] = assay: Renal toxicity in Balb/c mouse infected with stationary-phase Leishmania amazonensis MHOM/BR/75/LTB0016 promastigotes assessed as serum creatinine level at 1 mg/kg, po administered once daily via orogastric tube for 32 days starting from 7 days post infection measured post last dose in presence of 4 mg/kg miltefosine (reference value: 0.61 +/- 0.06 mg/dl); assay type: organism-based; conditions: in vivo; outline: as §1
Mus musculus [15] = assay: Renal toxicity in Balb/c mouse infected with stationary-phase Leishmania amazonensis MHOM/BR/75/LTB0016 promastigotes assessed as serum creatinine level at 2 mg/kg, po administered once daily via orogastric tube for 32 days starting from 7 days post infection measured post last dose (reference value: 0.61 +/- 0.06 mg/dl); assay type: organism-based; conditions: in vivo; outline: as §1
Leishmania amazonensis [16] = assay: Antileishmanial activity against stationary-phase Leishmania amazonensis MHOM/BR/75/LTB0016 promastigotes infected in Balb/c mouse assessed as reduction in parasite load at 2 mg/kg, po administered once daily via orogastric tube starting from 7 days post infection for 32 days by dilution method; assay type: functional, organism-based; outline: as §4
Leishmania amazonensis [17] = assay: Synergistic antileishmanial activity against stationary-phase Leishmania amazonensis MHOM/BR/75/LTB0016 promastigotes infected in Balb/c mouse assessed as reduction in lesion size at 1 mg/kg, po administered once daily via orogastric tube starting from 7 days post infection for 32 days measured twice weekly during compound dosing in presence of 4 mg/kg miltefosine by caliper method relative to control; assay type: functional; parameters: scale not given: the % may be the effect or the level left; outline: as §3
Leishmania amazonensis [18] = assay: Antileishmanial activity against stationary-phase Leishmania amazonensis MHOM/BR/75/LTB0016 promastigotes infected in human THP1-derived macrophages at test compound to miltefosine ratio of 3:2 by serial dilution based light microscopic method; assay type: functional, organism-based
Leishmania amazonensis [19] = assay: Antileishmanial activity against stationary-phase Leishmania amazonensis MHOM/BR/75/LTB0016 promastigotes infected in human THP1-derived macrophages by serial dilution based light microscopic method; assay type: functional, organism-based
Mus musculus [20] = assay: Hepatotoxicity in Balb/c mouse infected with stationary-phase Leishmania amazonensis MHOM/BR/75/LTB0016 promastigotes assessed as serum ALT level at 8 mg/kg, po administered once daily via orogastric tube for 32 days starting from 7 days post infection measured post last dose (reference value: 88.41 +/- 8.77 U/L); assay type: toxicity, organism-based; conditions: in vivo; outline: as §1
Leishmania amazonensis [21] = assay: Synergistic antileishmanial activity against stationary-phase Leishmania amazonensis MHOM/BR/75/LTB0016 promastigotes infected in human THP1-derived macrophages assessed as fractional inhibitory concentration at apigenin to test compound ratio of 1:4 by serial dilution based light microscopic method; assay type: functional; outline: as §2
Leishmania amazonensis [22] = assay: Synergistic antileishmanial activity against stationary-phase Leishmania amazonensis MHOM/BR/75/LTB0016 promastigotes infected in human THP1-derived macrophages assessed as fractional inhibitory concentration at apigenin to test compound ratio of 4:1 by serial dilution based light microscopic method; assay type: functional; outline: as §2
Leishmania amazonensis [23] = assay: Antileishmanial activity against stationary-phase Leishmania amazonensis MHOM/BR/75/LTB0016 promastigotes infected in human THP1-derived macrophages at apigenin to test compound ratio of 3:2 by serial dilution based light microscopic method; assay type: functional, organism-based
Leishmania amazonensis [24] = assay: Synergistic antileishmanial activity against stationary-phase Leishmania amazonensis MHOM/BR/75/LTB0016 promastigotes infected in human THP1-derived macrophages assessed as fractional inhibitory concentration at apigenin to test compound ratio of 2:3 by serial dilution based light microscopic method; assay type: functional; outline: as §2
Mus musculus [25] = assay: Renal toxicity in Balb/c mouse infected with stationary-phase Leishmania amazonensis MHOM/BR/75/LTB0016 promastigotes assessed as serum creatinine level at 8 mg/kg, po administered once daily via orogastric tube for 32 days starting from 7 days post infection measured post last dose (reference value: 0.61 +/- 0.06 mg/dl); assay type: organism-based; conditions: in vivo; outline: as §1
Leishmania amazonensis [26] = assay: Synergistic antileishmanial activity against stationary-phase Leishmania amazonensis MHOM/BR/75/LTB0016 promastigotes infected in human THP1-derived macrophages assessed as fractional inhibitory concentration at apigenin to test compound ratio of 3:2 by serial dilution based light microscopic method; assay type: functional; outline: as §2
Mus musculus [27] = assay: Hepatotoxicity in Balb/c mouse infected with stationary-phase Leishmania amazonensis MHOM/BR/75/LTB0016 promastigotes assessed as serum AST level at 8 mg/kg, po administered once daily via orogastric tube for 32 days starting from 7 days post infection measured post last dose (reference value: 161.1 +/- 20.99 U/L); assay type: toxicity, organism-based; conditions: in vivo; outline: as §1
Leishmania amazonensis [28] = assay: Antileishmanial activity against stationary-phase Leishmania amazonensis MHOM/BR/75/LTB0016 promastigotes infected in human THP1-derived macrophages at apigenin to test compound ratio of 4:1 by serial dilution based light microscopic method; assay type: functional, organism-based
Leishmania amazonensis [29] = assay: Antileishmanial activity against stationary-phase Leishmania amazonensis MHOM/BR/75/LTB0016 promastigotes infected in human THP1-derived macrophages at apigenin to test compound ratio of 2:3 by serial dilution based light microscopic method; assay type: functional, organism-based
Leishmania amazonensis [30] = assay: Antileishmanial activity against stationary-phase Leishmania amazonensis MHOM/BR/75/LTB0016 promastigotes infected in human THP1-derived macrophages at apigenin to test compound ratio of 1:4 by serial dilution based light microscopic method; assay type: functional, organism-based
Leishmania amazonensis [31] = assay: Antileishmanial activity against stationary-phase Leishmania amazonensis MHOM/BR/75/LTB0016 promastigotes infected in Balb/c mouse assessed as reduction in parasite load at 8 mg/kg, po administered once daily via orogastric tube starting from 7 days post infection for 32 days by dilution method; assay type: functional, organism-based; outline: as §4
Leishmania amazonensis [32] = assay: Antileishmanial activity against stationary-phase Leishmania amazonensis MHOM/BR/75/LTB0016 promastigotes infected in Balb/c mouse assessed as reduction in lesion size at 8 mg/kg, po administered once daily via orogastric tube starting from 7 days post infection for 32 days measured twice weekly during compound dosing by caliper method; assay type: functional, organism-based; outline: as §3

O=c1cc(-c2ccc(O)cc2)oc2cc(O)cc(O)c12 [APIGENIN]
Activity (Mus musculus [1]): 53.55 U/L | FIC50 (Leishmania amazonensis [2]): 0.77 | Activity (Mus musculus [3]): 43.21 U/L | FIC50 (Leishmania amazonensis [4]): 0.18 | Activity (Leishmania amazonensis [5]): Active | Activity (Mus musculus [6]): 115.1 U/L | EC50 (Leishmania amazonensis [7]): 160 nM | EC50 (Leishmania amazonensis [8]): 2990 nM | FIC50 (Leishmania amazonensis [9]): 0.04 | EC50 (Leishmania amazonensis [10]): 730 nM | Activity (Mus musculus [11]): 100.5 U/L | Activity (Leishmania amazonensis [12]): 95% | FIC50 (Leishmania amazonensis [13]): 0.37 | Activity (Mus musculus [14]): 0.69 mg/dL | Activity (Mus musculus [15]): 0.63 mg/dL | Activity (Leishmania amazonensis [16]): Active | Activity (Leishmania amazonensis [17]): 75% | EC50 (Leishmania amazonensis [18]): 1430 nM | EC50 (Leishmania amazonensis [19]): 3850 nM

CCCCCCCCCCCCCCCCOP(=O)([O-])OCC[N+](C)(C)C [MILTEFOSINE]
Activity (Mus musculus [20]): 61.14 U/L | FIC50 (Leishmania amazonensis [21]): 1.5 | FIC50 (Leishmania amazonensis [22]): 0.58 | EC50 (Leishmania amazonensis [23]): 730 nM | FIC50 (Leishmania amazonensis [24]): 2.03 | Activity (Mus musculus [25]): 0.66 mg/dL | FIC50 (Leishmania amazonensis [26]): 0.96 | Activity (Mus musculus [27]): 271.1 U/L | EC50 (Leishmania amazonensis [28]): 440 nM | EC50 (Leishmania amazonensis [29]): 1530 nM | EC50 (Leishmania amazonensis [30]): 1130 nM | Activity (Leishmania amazonensis [31]): Active | Activity (Leishmania amazonensis [32]): Active | EC50 (Leishmania amazonensis [19]): 750 nM
